# Measurements of several laboratories.
# NUAK1: NUAK family SNF1-like kinase 1 (NUAK1, Homo sapiens, UniProt O60285)
# DYRK1B: Dual specificity tyrosine-phosphorylation-regulated kinase 1B (DYRK1B, Homo sapiens, UniProt Q9Y463)
# BRDT BD2: Bromodomain testis-specific protein, BD2 (BRDT, Homo sapiens, UniProt Q58F21)
# PTGS2: Prostaglandin G/H synthase 2 (PTGS2, Homo sapiens, UniProt P35354)
# DYRK3: Dual specificity tyrosine-phosphorylation-regulated kinase 3 (DYRK3, Homo sapiens, UniProt O43781)
# CREBBP bromodomain: CREB-binding protein, bromodomain (CREBBP, Homo sapiens, UniProt Q92793)
SMILES,target,assay,test system,conditions,measurement,result
C[S+]([O-])c1ccc(-c2nc(-c3ccncc3)c(-c3ccc(F)cc3)[nH]2)cc1 (stereo not shown),"Transcription intermediary factor 1-beta (TRIM28, Homo sapiens, UniProt Q13263)","thermal stability, DSF",,10 µM,ΔTm,1.43 °C
Nc1ncnc2occ(-c3ccc(NC(=O)Nc4cc(C(F)(F)F)ccc4F)cc3)c12,"Mitogen-activated protein kinase kinase kinase 15 (MAP3K15, Homo sapiens, UniProt Q6ZN16)","cell-free assay, inhibitor",,20 µM,remaining signal,39%
CN(C)C1CCN(CC#Cc2nn(C3CCCC3)c3nc(NCc4ccccc4)ncc23)C1 (stereo not shown),NUAK1,"enzyme activity, inhibitor, FRET",,0.1 µM,inhibition,0%
O=C(O)c1ccc2c(c1)nc(Nc1ccc(Cl)cc1)c1ncncc12,DYRK1B,"enzyme activity, inhibitor, radiometric",,1 µM,remaining activity,80%
NS(=O)(=O)c1ccc(Nc2nc(-c3ccc(F)cc3)c3ccccc3n2)cc1,BRDT BD2,"binding, competition with immobilised ligand",,1 µM,remaining binding,4%
Cc1ccc(NC(=O)c2ccc(C)c(C(F)(F)F)c2)cc1C#Cc1nn(C2CCC(O)CC2)c2ncnc(N)c12 (stereo not shown),"Rho-associated protein kinase 2 (Rock2, Rattus norvegicus, UniProt Q62868)",cell-free assay,,10 µM,remaining signal,85%
O=C(O)c1ccc(O)cc1,PTGS2,"enzyme activity, inhibitor",,3.9 µg/mL,inhibition,61.1%
O=C(O)c1ccc2c(c1)nc(NCCc1cccc(Cl)c1)c1ccncc12,DYRK3,"enzyme activity, inhibitor, radiometric",,1 µM,remaining activity,5%
COC(=O)c1ccc(O)cc1,PTGS2,"enzyme activity, inhibitor",,0.98 µg/mL,inhibition,0%
O=C(O)c1ccc2c(c1)nc(NCCc1cccc(F)c1)c1ccncc12,DYRK1B,"enzyme activity, inhibitor, radiometric",,1 µM,remaining activity,106%
O=C(NCCCNc1nc(Nc2cccc(NC(=O)N3CCCC3)c2)ncc1C1CC1)C1CCC1,NUAK1,"enzyme activity, inhibitor, radiometric",,1 µM,remaining activity,51%
O=c1cc(-c2ccc(O)cc2)oc2cc(O)cc(O)c12,PTGS2,"enzyme activity, inhibitor",,31.25 µg/mL,inhibition,100%
CCN1CCN(Cc2ccc(NC(=O)c3ccc(C)c(Oc4ccnc5[nH]ccc45)c3)cc2C(F)(F)F)CC1,"Microtubule-associated serine/threonine-protein kinase 3 (MAST3, Homo sapiens, UniProt O60307)","target engagement in cells, inhibitor, chemoproteomics",Huh-7,1 µM,inhibition,-11.3%
COc1ccc2c(c1)c(CC(=O)O)c(C(F)(F)F)n2C(=O)c1ccc(Cl)cc1,PTGS2,"enzyme activity, inhibitor",,,kinact/KI,13000 M⁻¹ s⁻¹
COc1ccc(-c2cc(=O)c3c(O)cc(O[C@@H]4O[C@H](CO)[C@@H](O)[C@H](O)[C@H]4O)cc3o2)cc1O,PTGS2,"enzyme activity, inhibitor",,0.98 µg/mL,inhibition,72.2%
O=C(O)c1ccc2c(c1)nc(Nc1ccccc1)c1ccncc12,DYRK1B,"enzyme activity, inhibitor, radiometric",,1 µM,remaining activity,73%
NS(=O)(=O)c1ccc(CNc2nc(Nc3cccc(NC(=O)N4CCCC4)c3)ncc2Br)cc1,NUAK1,"enzyme activity, inhibitor, radiometric",,1 µM,remaining activity,11%
CC(CCC(=O)NCC(=O)O)C1CCC2C3CCC4CC(O)CCC4(C)C3CC(O)C12C (stereo not shown),"Serine hydroxymethyltransferase, mitochondrial (SHMT2, Homo sapiens, UniProt P34897)",thermal stability,,50 µM,ΔTm,12.3 °C
N#Cc1cccc(Nc2nc3cc(C(=O)O)ccc3c3cnccc23)c1,DYRK3,"enzyme activity, inhibitor, radiometric",,1 µM,remaining activity,0%
Cc1cc2c(cc1N1C(=O)c3cccc4c(Cl)ccc(c34)C1=O)n(C)c(=O)n2C,BRDT BD2,"thermal stability, DSF",,10 µM,ΔTm,-1 °C
Cn1nnc2ccc(NC(=O)c3cccc(C(=O)O)c3)cc21,CREBBP bromodomain,"thermal stability, DSF",,100 µM,ΔTm,2 °C
O=C(O)c1ccc2c(c1)nc(Nc1ccc3ccccc3c1)c1ccncc12,DYRK3,"enzyme activity, inhibitor, radiometric",,1 µM,remaining activity,4%
C=C[C@@]1(C)C=C2CC[C@@H]3[C@](C)(CCC[C@@]3(C)C(=O)O)[C@H]2CC1,PTGS2,"enzyme activity, inhibitor",,0.24 µg/mL,inhibition,0%
O=C(O)c1ccc2c(c1)nc(NCCc1ccccc1)c1ncncc12,DYRK3,"enzyme activity, inhibitor, radiometric",,1 µM,remaining activity,25%
Cc1cnc(Nc2ccc(OCCN3CCCC3)cc2)nc1Nc1cccc(S(=O)(=O)NC(C)(C)C)c1,BRDT BD2,"thermal stability, DSF",,10 µM,ΔTm,2.69 °C
Cn1cc(C(=O)Nc2cccc(C(=O)O)c2)ccc1=O,CREBBP bromodomain,"thermal stability, DSF",,100 µM,ΔTm,1.9 °C
Oc1ccc(-c2nc(-c3ccncc3)c(-c3ccc(F)cc3)[nH]2)cc1,"Bromodomain and WD repeat-containing protein 1, BD2 (BRWD1, Homo sapiens, UniProt Q9NSI6)","thermal stability, DSF",,10 µM,ΔTm,-0.73 °C
O=C(O)c1ccc2c(c1)nc(Nc1ccc(Cl)cc1)c1ccncc12,DYRK3,"enzyme activity, inhibitor, radiometric",,1 µM,remaining activity,2%
